Results from ChEMBL document CHEMBL2216753, “Novel 1,4-benzoxazine and 1,4-benzodioxine inhibitors of angiogenesis” (Eur J Med Chem, 2012).
Active and inactive are the calls of the source. The rule behind the calls is not given here.

Legend:
Gallus gallus = species on record: Gallus gallus; experiment: Antiangiogenic activity in chicken embryo chorioallantoic membrane model at 250 nmol/disc after 3 days; assay type: functional, tissue-based
HMEC-1 = experiment: Antiangiogenic activity in human HMEC1 cells assessed as inhibition of tube formation after 4 to 6 hrs by matrigel assay; assay type: functional, cell-based
Summary of the method: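 HMEC-1 (60,000 cells) seeded on matrigel (10 mg/mL) after 30 min gelling at 37 °C, in DMEM containing test compound; after 4–6 h cells photographed and tubes scored 0 (none) to 3 (maximal, like untreated control). Mean ± SD of 2–4 independent experiments; Student t test, p < 0.05 significant.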

MAEC [1] = experiment: Antimigratory activity against mouse MAEC cell migration at 30 uM after 5 hrs by wound closure assay; assay type: functional
Summary of the method: (§1)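 Confluent MAEC monolayers wounded with a 1.0-mm wide micropipette tip, then incubated in fresh medium with test compound. Wounds photographed after 5 h and width calculated from digital images. Mean ± SD of 2–4 independent experiments; Student t test, p < 0.05 significant.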

MAEC [2] = experiment: Antimigratory activity against mouse MAEC cell migration after 5 hrs by wound closure assay; assay type: functional, cell-based; summary of the method: as §1
[3] = Cytotoxicity against bovine BAEC cells at 30 uM after 3 days by coulter counter method; assay type: cell-based, Bos taurus; conditions: cattle, 72 h
Summary of the method: (§2)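 Cells seeded at 10,000 cells per cm2; after 16 h, fresh medium with test compound added. Cells trypsinized and counted with a Coulter counter on day 4 (BAEC, HeLa, MCF-7) or day 7 (HMEC-1). Cytotoxicity (cell death) was judged after 3 days in culture. HMEC-1 grown in EGM-2 with supplements and growth factors.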

[4] = Cytotoxicity against human HMEC1 cells at 30 uM after 3 days by coulter counter method; assay type: cell-based; conditions: hmec-1, 72 h; summary of the method: as §2
[5] = Antiproliferative activity against human HMEC1 cells after 7 days by coulter counter method; assay type: functional, cell-based; conditions: HMEC-1, 168 h
HeLa [6] = experiment: Antiproliferative activity against human HeLa cells after 4 days by coulter counter method; assay type: functional, cell-based; conditions: 96 h
HeLa [7] = experiment: Cytotoxicity against human HeLa cells at 30 uM after 3 days by coulter counter method; assay type: cell-based; conditions: 72 h; summary of the method: as §2
[8] = Cytotoxicity against bovine BAEC cells at 100 uM after 3 days by coulter counter method; assay type: cell-based, Bos taurus; conditions: cattle, 72 h; summary of the method: as §2
[9] = Antimigratory activity against mouse MAEC cell migration at 10 uM after 5 hrs by wound closure assay; assay type: functional; summary of the method: as §1
MCF7 [10] = experiment: Cytotoxicity against human MCF7 cells at 100 uM after 3 days by coulter counter method; assay type: cell-based; conditions: mcf7, 72 h; summary of the method: as §2
HeLa [11] = experiment: Cytotoxicity against human HeLa cells at 100 uM after 3 days by coulter counter method; assay type: cell-based; conditions: 72 h; summary of the method: as §2
[12] = Cytotoxicity against human HMEC1 cells at 100 uM after 3 days by coulter counter method; assay type: cell-based; conditions: hmec-1, 72 h; summary of the method: as §2
MCF7 [13] = experiment: Cytotoxicity against human MCF7 cells at 30 uM after 3 days by coulter counter method; assay type: cell-based; conditions: mcf7, 72 h; summary of the method: as §2
[14] = Antiproliferative activity against bovine BAEC cells after 4 days by coulter counter method; assay type: functional, cell-based; conditions: Bos taurus, 96 h
MCF7 [15] = experiment: Antiproliferative activity against human MCF7 cells after 4 days by coulter counter method; assay type: functional, cell-based; conditions: MCF7, 96 h

SMILES	inhibition (Gallus gallus)	IC50 [5] [µM]	IC50 (HeLa [6]) [µM]	Activity [8]	Activity (MCF7 [10])	Activity (HeLa [11])	Activity [12]	IC50 [14] [µM]	IC50 (MCF7 [15]) [µM]	further results
CN1CC(C)(COc2ccc(C(=N)N)cc2)Oc2cc(N(Cc3cccc(F)c3)C(=O)C(=O)O)ccc21 (stereo unspecified)	inactive	–	–	–	–	–	–	–	–	–
CCOC(=O)C(=O)N(Cc1cccc(F)c1)c1ccc2c(c1)N(C)CC(C)(COc1ccc(C(=N)N)cc1)O2 (stereo unspecified)	Active	–	–	–	–	–	–	–	–	inhibition (HMEC-1): Dose-dependent effect; inhibition (MAEC [1]): Active; inhibition (MAEC [2]): Dose-dependent effect
CN1CC(C)(COc2ccc(C(=N)N)cc2)Oc2ccc(N(Cc3ccc(F)cc3)C(=O)C(=O)O)cc21 (stereo unspecified)	inactive	–	–	–	–	–	–	–	–	–
CCOC(=O)C(=O)N(Cc1ccc(F)c(F)c1)c1ccc2c(c1)N(C)CC(C)(COc1ccc(C(=N)N)cc1)O2 (stereo unspecified)	Active	8.3	14	Toxic	Toxic	Toxic	Toxic	7.4	6.3	Activity [3]: Non-toxic; Activity [4]: Non-toxic; Activity (HeLa [7]): Non-toxic; inhibition at 10 µM [9]: 50%; inhibition (HMEC-1): Dose-dependent effect; inhibition (MAEC [1]): Active; Activity (MCF7 [13]): Non-toxic; inhibition (MAEC [2]): Dose-dependent effect
CCOC(=O)C(=O)N(Cc1cc(F)cc(F)c1)c1ccc2c(c1)N(C)CC(C)(COc1ccc(C(=N)N)cc1)O2 (stereo unspecified)	Active	7.8	6.9	Toxic	Toxic	Toxic	Toxic	11	5.2	Activity [3]: Non-toxic; Activity [4]: Non-toxic; Activity (HeLa [7]): Non-toxic; inhibition at 10 µM [9]: 50%; inhibition (HMEC-1): Dose-dependent effect; inhibition (MAEC [1]): Active; Activity (MCF7 [13]): Non-toxic; inhibition (MAEC [2]): Dose-dependent effect
CCOC(=O)CN(Cc1cc(F)cc(F)c1)c1ccc2c(c1)N(C)CC(C)(COc1ccc(C#N)cc1)O2 (stereo unspecified)	–	> 100	> 100	Toxic	Toxic	Toxic	Toxic	> 100	> 100	–
N=C(N)c1ccc(OCC2COc3cc(N(Cc4ccccc4)C(=O)C(=O)O)ccc3O2)cc1 (stereo unspecified)	inactive	–	> 100	–	–	–	–	> 100	–	–
CN1CC(C)(COc2ccc(C(=N)N)cc2)Oc2ccc(N(CC(=O)O)Cc3cccc(F)c3)cc21 (stereo unspecified)	inactive	–	–	–	–	–	–	–	–	–
CN1CC(C)(CO)Oc2cc(N(Cc3cc(F)cc(F)c3)C(=O)C(=O)O)ccc21 (stereo unspecified)	–	–	> 100	–	–	–	–	> 100	–	–
CCOC(=O)C(=O)N(Cc1ccc(F)cc1)c1ccc2c(c1)OC(C)(COc1ccc(C(=N)N)cc1)CN2C (stereo unspecified)	Active	7.6	14	Toxic	Toxic	Toxic	Toxic	6.9	6.3	Activity [3]: Non-toxic; Activity [4]: Non-toxic; Activity (HeLa [7]): Non-toxic; inhibition at 10 µM [9]: 50%; inhibition (HMEC-1): Dose-dependent effect; inhibition (MAEC [1]): Active; Activity (MCF7 [13]): Non-toxic; inhibition (MAEC [2]): Dose-dependent effect
CCOC(=O)C(=O)N(Cc1ccc(F)cc1)c1ccc2c(c1)N(C)CC(C)(COc1ccc(C(=N)N)cc1)O2 (stereo unspecified)	Active	8.4	14	Toxic	Toxic	Toxic	Toxic	6.6	5.5	Activity [3]: Non-toxic; Activity [4]: Non-toxic; Activity (HeLa [7]): Non-toxic; inhibition at 10 µM [9]: 50%; inhibition (HMEC-1): Dose-dependent effect; inhibition (MAEC [1]): Active; Activity (MCF7 [13]): Non-toxic; inhibition (MAEC [2]): Dose-dependent effect
CCOC(=O)CN(Cc1cccc(F)c1)c1ccc2c(c1)N(C)CC(C)(COc1ccc(C#N)cc1)O2 (stereo unspecified)	–	> 100	> 100	Toxic	Toxic	Toxic	Toxic	> 100	> 100	inhibition (MAEC [2]): Dose-dependent effect
CN1CC(C)(COc2ccc(C(=N)N)cc2)Oc2ccc(N(Cc3cccc(F)c3)C(=O)C(=O)O)cc21 (stereo unspecified)	inactive	–	–	–	–	–	–	–	–	–
CN1CC(C)(COc2ccc(C(=N)N)cc2)Oc2cc(N(Cc3ccc(F)cc3)C(=O)C(=O)O)ccc21 (stereo unspecified)	inactive	–	–	–	–	–	–	–	–	–
CN1CC(C)(COc2ccc(C(=N)N)cc2)Oc2ccc(N(CC(=O)O)Cc3ccc(F)c(F)c3)cc21 (stereo unspecified)	inactive	–	–	–	–	–	–	–	–	–
CCOC(=O)CN(Cc1ccc(F)cc1)c1ccc2c(c1)OC(C)(COc1ccc(C#N)cc1)CN2C (stereo unspecified)	–	> 100	> 100	Toxic	Toxic	Toxic	Toxic	50	> 100	–

SMILES	inhibition (Gallus gallus)	IC50 [5] [µM]	IC50 (HeLa [6]) [µM]	Activity [8]	Activity (MCF7 [10])	Activity (HeLa [11])	Activity [12]	IC50 [14] [µM]	IC50 (MCF7 [15]) [µM]	further results
CN1CC(C)(COc2ccc(C(=N)N)cc2)Oc2cc(N(Cc3ccc(F)c(F)c3)C(=O)C(=O)O)ccc21 (stereo unspecified)	inactive	–	–	–	–	–	–	–	–	–
CN1CC(C)(COc2ccc(C(=N)N)cc2)Oc2ccc(N(CC(=O)O)Cc3cc(F)cc(F)c3)cc21 (stereo unspecified)	inactive	–	–	–	–	–	–	–	–	–
CN1CC(C)(COc2ccc(C(=N)N)cc2)Oc2cc(N(CC(=O)O)Cc3cccc(F)c3)ccc21 (stereo unspecified)	inactive	–	–	–	–	–	–	–	–	–
CN1CC(C)(COc2ccc(C(=N)N)cc2)Oc2ccc(N(Cc3ccc(F)c(F)c3)C(=O)C(=O)O)cc21 (stereo unspecified)	inactive	–	–	–	–	–	–	–	–	–
CN1CC(C)(COc2ccc(C(=N)N)cc2)Oc2cc(N(Cc3cc(F)cc(F)c3)C(=O)C(=O)O)ccc21 (stereo unspecified)	inactive	–	–	–	–	–	–	–	–	–
CCOC(=O)C(=O)N(Cc1cccc(F)c1)c1ccc2c(c1)OC(C)(COc1ccc(C(=N)N)cc1)CN2C (stereo unspecified)	Active	7.9	7.7	Toxic	Toxic	Toxic	Toxic	6.5	3.8	Activity [3]: Non-toxic; Activity [4]: Non-toxic; Activity (HeLa [7]): Non-toxic; inhibition at 10 µM [9]: 50%; inhibition (HMEC-1): Dose-dependent effect; inhibition (MAEC [1]): Active; Activity (MCF7 [13]): Non-toxic; inhibition (MAEC [2]): Dose-dependent effect
CN1CC(C)(COc2ccc(C(=N)N)cc2)Oc2cc(N(CC(=O)O)Cc3cc(F)cc(F)c3)ccc21 (stereo unspecified)	inactive	–	–	–	–	–	–	–	–	–
CCOC(=O)C(=O)N(Cc1ccc(F)c(F)c1)c1ccc2c(c1)OC(C)(COc1ccc(C(=N)N)cc1)CN2C (stereo unspecified)	Active	6.7	11	Toxic	Toxic	Toxic	Toxic	4.9	5.8	Activity [3]: Non-toxic; Activity [4]: Non-toxic; Activity (HeLa [7]): Non-toxic; inhibition at 10 µM [9]: 50%; inhibition (HMEC-1): Dose-dependent effect; inhibition (MAEC [1]): Active; Activity (MCF7 [13]): Non-toxic; inhibition (MAEC [2]): Dose-dependent effect
CCOC(=O)CN(Cc1cc(F)cc(F)c1)c1ccc2c(c1)OC(C)(COc1ccc(C#N)cc1)CN2C (stereo unspecified)	–	49	> 100	Toxic	Toxic	Toxic	Toxic	25	54	–
CN1CC(C)(COc2ccc(C(=N)N)cc2)Oc2cc(N(CC(=O)O)Cc3ccc(F)cc3)ccc21 (stereo unspecified)	inactive	–	–	–	–	–	–	–	–	–
Cc1cc(C)c(/C=C2\C(=O)Nc3ccccc32)[nH]1	–	–	–	–	–	–	–	–	–	inhibition (MAEC [2]): Dose-dependent effect
CN1CC(C)(COc2ccc(C(=N)N)cc2)Oc2ccc(N(Cc3cc(F)cc(F)c3)C(=O)C(=O)O)cc21 (stereo unspecified)	inactive	–	–	–	–	–	–	–	–	–
CN1CC(C)(COc2ccc(C(=N)N)cc2)Oc2cc(N(CC(=O)O)Cc3ccc(F)c(F)c3)ccc21 (stereo unspecified)	inactive	–	–	–	–	–	–	–	–	–
N=C(N)c1ccc(OCC2COc3ccc(N(Cc4ccccc4)C(=O)C(=O)O)cc3O2)cc1 (stereo unspecified)	inactive	–	> 100	–	–	–	–	> 100	–	–
CN1CC(C)(COc2ccc(C(=N)N)cc2)Oc2ccc(N(CC(=O)O)Cc3ccc(F)cc3)cc21 (stereo unspecified)	inactive	–	–	–	–	–	–	–	–	–
CN1CC(C)(CO)Oc2cc(N(Cc3ccccc3)C(=O)C(=O)O)ccc21 (stereo unspecified)	–	–	> 100	–	–	–	–	> 100	–	–
